The text below walks through data of PubChem BioAssay AID809 (SRMLSC, 2007).

For orientation: EC50 means the midpoint of the concentration-response curve.

Activity calls are given as the source filed them.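 The calls were made as follows: active = EC50 for reversing nicotinamide-shortened yeast lifespan at or below a set limit; inactive = EC50 above that limit.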

The test concerns S. cerevisiae DeaD BB579, nicotinamide rescue growth, OD615 48 h. Put plainly: BB579 yeast growth restoration under nicotinamide – S. cerevisiae, yeast lifespan extension project, dose response (AID 809). The gist of the method:
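Assay system: Saccharomyces cerevisiae DeaD strain BB579, log-phase cells; Medium: CSMM-D glucose restrictive medium; Dosing: compounds from 0.078 to 10 µM final, 0.5% DMSO; Times: 4 h pre-incubation, 48 h exposure at 30 °C; Technique: optical density at 615 nm (absorbance); Evaluation: culture saturation density reflecting mother-cell replicative lifespan.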
Consider `O=C(N/N=C/c1cccc(F)c1)c1c(O)c2ccccc2[nH]c1=O`, for which the EC50 is 3.21 µM. To `O=C(Nc1cccc(Cl)c1)c1ccc2c(=O)n3c(nc2c1)CCCCC3` belongs 6.59 µM; to `O=C(c1ccccc1)C(CN1CCCC1)c1ccccc1` (stereo unspecified), 9.14 µM. As for `O=Cc1cc2ccccc2nc1SCc1ccc(Cl)cc1`, the figure is 8.27 µM; as for `O=C(CCN1CCCCCC1)Nc1ccc(F)cc1`, > 10 µM (inactive). As for `CCOc1ccc(C2=NNC(c3cccs3)=Nc3ccc(OCC)cc32)cc1`, the figure is > 10 µM (inactive). On to `Cc1ccc(C(=O)OC2=CC(=O)CC(C)(C)C2)cc1`, for which the EC50 was 2.94 µM. In the case of `CC(c1ccco1)N(C(=O)c1ccccc1NS(=O)(=O)c1cc([N+](=O)[O-])ccc1Cl)c1ccccn1` (stereo unspecified), the EC50 was 9.17 µM.

As for `O=C(O)Cc1ccc(N=Cc2c(O)ccc3ccccc23)cc1`, the EC50 was 3.85 µM. Take `O=C(Nc1scc(-c2ccc(F)cc2)c1C(=O)O)c1ccco1`: the half-maximal effective concentration (EC50) is 3.15 µM. For `CC1=NN(Cc2ccccc2)C(=O)C1C(c1ccccc1)C(C#N)C#N` (stereo unspecified), the EC50 is > 10 µM (inactive). As for `COc1ccc(/C=N/NC(=O)c2csc(-n3nc(C)cc3C(F)(F)F)n2)cc1`, the figure is > 10 µM (inactive); as for `COc1ccc(C(CNC(=O)c2cccc(Br)c2)N2CCCC2)cc1` (stereo unspecified), > 10 µM (inactive). To `Oc1ccc(NCc2ccccc2OCc2ccccc2F)cc1` belongs > 10 µM (inactive); to `O=C(NC(=S)NNC(=O)c1ccc(Cl)cc1Cl)c1cccnc1`, 9.35 µM; to `CCc1nnc(N2C(=O)c3ccc(Oc4ccc([N+](=O)[O-])cc4)cc3C2=O)s1`, > 10 µM (inactive).

On to `O=C(NCc1ccco1)c1cc(C(=O)C2CCCCC2)c[nH]1`, for which the EC50 is > 10 µM (inactive). As for `O=C1NCC2=C1C(c1ccc(Br)cc1)Nc1ccccc1N2` (stereo unspecified), the figure is 6.26 µM; as for `Cc1cc(N2C(=O)CC(Cc3ccccc3)C2=O)no1` (stereo unspecified), > 10 µM (inactive).

`CN1CCN(CC(=O)Nc2ccc(Cl)cc2Cl)CC1`: the EC50 is > 10 µM (inactive). In the case of `N#Cc1ccc(-c2ccc(OCC(=O)NCCc3ccccc3)cc2)cc1`, the EC50 was > 10 µM (inactive). To `CCn1ccc(C(=O)Nc2ccc(S(=O)(=O)Nc3ccccc3OC)cc2)n1` belongs > 10 µM (inactive); to `O=C1ON=C(c2ccccc2)/C1=C/c1ccc(-c2ccccc2[N+](=O)[O-])o1`, 3.82 µM. As for `CN(C)/C=C(/C(=O)c1ccc(Cl)cc1Cl)S(=O)(=O)c1ccc(Cl)cc1`, the figure is 5.49 µM; as for `COc1ccccc1N(CN1CCCC1=O)C(=O)c1c(F)cccc1F`, > 10 µM (inactive); as for `COc1cnc(-c2ccccn2)nc1Sc1cccc(Cl)c1`, 4.44 µM. To `O=C1c2ccccc2C(=O)N1OCc1ccccc1` belongs > 10 µM (inactive); to `CC1Cc2ccccc2N1C(=O)Cn1cnc2ccccc2c1=O` (stereo unspecified), 3.18 µM; to `CCCCOC(=O)n1c(=O)oc2cc(S(=O)(=O)N3CCCCC3)ccc21`, > 10 µM (inactive).

Consider `COc1ccc(CNC(=O)C2CCN(c3nc(OC)nc(OC)n3)CC2)cc1`, for which the EC50 is > 10 µM (inactive). As for `C=C(CC)C(=O)c1ccc(OCC(=O)O)c(Cl)c1Cl`, the figure is 7.07 µM.
